Assay results: ChEMBL document CHEMBL1134070, “Ring-Constrained (N)-methanocarba nucleosides as adenosine receptor agonists: independent 5'-uronamide and 2'-deoxy modifications” (Bioorg Med Chem Lett, 2001)

Assays:
[1] = molecular target: T1, Adenosine receptor A1 (Homo sapiens, UniProt P30542); assay: Agonist efficacy as effective concentration to stimulate binding of [35S]GTP-gamma-S, at human Adenosine A1 receptor; format: functional
T1 sequence (P30542 whole entry): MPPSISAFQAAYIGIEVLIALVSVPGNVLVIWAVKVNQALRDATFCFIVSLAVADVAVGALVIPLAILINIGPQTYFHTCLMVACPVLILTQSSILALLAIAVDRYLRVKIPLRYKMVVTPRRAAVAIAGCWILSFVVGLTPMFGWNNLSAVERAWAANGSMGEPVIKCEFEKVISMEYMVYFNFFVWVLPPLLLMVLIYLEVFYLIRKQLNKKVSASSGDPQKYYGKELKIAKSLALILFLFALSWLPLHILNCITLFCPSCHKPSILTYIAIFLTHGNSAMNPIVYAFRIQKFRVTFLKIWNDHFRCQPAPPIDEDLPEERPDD
Summary of the method: (§1)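 Functional agonist assay: stimulation of [35S]GTP-γ-S binding following activation of the human A1 receptor. EC50 and percent efficacy reported as mean±value.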

[2] = molecular target: T2, Adenosine receptor A1 (Homo sapiens) (UniProt P30542); assay: Efficacy to stimulate binding of [35S]GTP-gamma-S, at human Adenosine A1 receptor; format: functional; summary of the method: as §1
T2 sequence (whole entry): T1 sequence (P30542 whole entry)

[3] = molecular target: Adenosine receptor A2a (Rattus norvegicus) (UniProt P30543); assay: Displacement of [3H]-CGS- 21680 from A2A receptors (rA2A) in rat striatal membranes at 100 uM; format: cell membranes; settings: Membrane
Chain of Adenosine receptor A2a (Rattus norvegicus) (P30543 whole entry): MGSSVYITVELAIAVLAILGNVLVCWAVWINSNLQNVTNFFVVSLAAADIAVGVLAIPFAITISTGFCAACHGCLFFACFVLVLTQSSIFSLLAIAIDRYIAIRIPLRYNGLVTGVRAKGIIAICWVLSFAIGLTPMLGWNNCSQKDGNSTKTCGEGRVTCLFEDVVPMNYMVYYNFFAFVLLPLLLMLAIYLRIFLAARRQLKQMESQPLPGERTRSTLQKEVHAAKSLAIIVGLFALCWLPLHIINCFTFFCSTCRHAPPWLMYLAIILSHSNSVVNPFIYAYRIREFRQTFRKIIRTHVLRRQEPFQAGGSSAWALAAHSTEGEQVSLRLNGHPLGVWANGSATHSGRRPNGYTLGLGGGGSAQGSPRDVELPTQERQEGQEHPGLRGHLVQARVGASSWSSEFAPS
Summary of the method: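 Rat striatal membranes; percent displacement of specific [3H]CGS 21680 binding at A2A receptors measured at a single 100 μM test concentration.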

[4] = molecular target: T3, Adenosine receptor A2a (Rattus norvegicus, UniProt P30543); assay: Displacement of [3H]-CGS- 21680 from Adenosine A2A receptor in rat brain membrane; format: cell membranes
T3 sequence (P30543 whole entry): as above

[5] = molecular target: T4, Adenosine receptor A1 (Rattus norvegicus, UniProt P25099); assay: Ability to displace specific radioligand [3H]R-PIA binding at Adenosine A1 receptor in rat brain membrane; format: cell membranes
T4 sequence (P25099 whole entry): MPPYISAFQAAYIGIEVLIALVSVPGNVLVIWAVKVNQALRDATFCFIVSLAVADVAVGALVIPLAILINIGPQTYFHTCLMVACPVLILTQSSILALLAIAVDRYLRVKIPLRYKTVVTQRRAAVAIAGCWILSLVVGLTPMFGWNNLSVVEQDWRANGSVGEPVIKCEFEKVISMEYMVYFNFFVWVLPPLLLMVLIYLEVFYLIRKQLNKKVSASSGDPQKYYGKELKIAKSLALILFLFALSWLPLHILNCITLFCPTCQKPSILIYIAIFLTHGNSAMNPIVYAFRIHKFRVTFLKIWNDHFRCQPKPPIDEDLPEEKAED
Summary of the method: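 Rat brain membranes; competition against specific [3H]R-PIA binding at A1 receptors.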

[6] = molecular target: T5, Adenosine receptor A3 (Homo sapiens, UniProt P0DMS8); assay: Ability to displace specific radioligand [125I]AB-MECA binding at human Adenosine A3 receptor expressed in CHO cells; format: cell-based
T5 sequence (P0DMS8 whole entry): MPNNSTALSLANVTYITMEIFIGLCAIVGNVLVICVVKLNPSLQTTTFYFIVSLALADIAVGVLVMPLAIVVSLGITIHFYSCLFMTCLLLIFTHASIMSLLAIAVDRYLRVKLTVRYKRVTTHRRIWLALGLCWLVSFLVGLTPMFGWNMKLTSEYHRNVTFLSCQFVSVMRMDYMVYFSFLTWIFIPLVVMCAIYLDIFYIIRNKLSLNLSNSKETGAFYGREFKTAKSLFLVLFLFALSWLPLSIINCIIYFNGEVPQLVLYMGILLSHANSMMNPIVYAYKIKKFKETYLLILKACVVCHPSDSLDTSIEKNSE

[7] = molecular target: Adenosine receptor A2a (Rattus norvegicus) (UniProt P30543); assay: Displacement of [3H]-CGS- 21680 from Adenosine A2A receptor in rat striatal membranes at 10 uM; format: cell membranes; settings: Membrane
Summary of the method: (§2)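 Rat striatal membranes; percent displacement of specific [3H]CGS 21680 binding at A2A receptors measured at a single 10 μM test concentration.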

[8] = molecular target: T3, Adenosine receptor A2a; assay: Ability to displace specific radioligand [3H]-CGS- 21680 binding at A2A receptors (rA2A) in rat brain membrane; format: cell membranes
Summary of the method: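 Rat striatal membranes; competition against specific [3H]CGS 21680 binding at A2A receptors.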

[9] = molecular target: T1, Adenosine receptor A1; assay: Agonist efficacy as effective concentration to stimulate binding of [35S]GTP-gamma-S, at human A1 adenosine receptor; format: functional
Summary of the method: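 Functional agonist assay measuring agonist-stimulated [35S]GTP-γ-S binding through activation of the human A1AR. Potency was reported as EC50 together with percent efficacy, each as mean ± error.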

[10] = molecular target: Adenosine receptor A2a (Rattus norvegicus) (UniProt P30543); assay: Displacement of [3H]-CGS- 21680 from A2A receptors (rA2A) in rat striatal membranes at 10 uM; format: cell membranes; settings: Membrane; summary of the method: as §2
[11] = molecular target: T5, Adenosine receptor A3; assay: Agonist efficacy as effective concentration to stimulate binding of [35S]GTP-gamma-S, by activation of human A3AR receptor; format: functional

Compound `OC[C@@]12C[C@@H]1[C@@H](n1cnc3c(NC4CCCC4)nc(Cl)nc31)C[C@@H]2O` has an EC50 [1] of 2280 nM, an Efficacy [2] of 40% and a Displacement [3] of 45%.

`CCNC(=O)[C@@]12C[C@@H]1[C@@H](n1cnc3c(N)ncnc31)[C@H](O)[C@@H]2O` gave a Ki [4] of 100 nM.

`Nc1nc(Cl)nc2c1ncn2[C@H]1[C@H](O)[C@H](O)[C@]2(CO)C[C@H]12` showed a Ki [5] of 273 nM and a Ki [6] of 84.7 nM.

For `CNc1ncnc2c1ncn2[C@H]1[C@H](O)[C@H](O)[C@]2(CO)C[C@H]12`, the Displacement [7] was less than 10%.

For `CNc1nc(Cl)nc2c1ncn2[C@H]1[C@H](O)[C@H](O)[C@]2(CO)C[C@H]12`, the Ki [5] was 884 nM, the Displacement [7] was less than 10% and the Ki [6] was 22.5 nM.

Work on `CNC(=O)[C@@]12C[C@@H]1[C@@H](n1cnc3c(NCc4cccc(I)c4)nc(Cl)nc31)[C@H](O)[C@@H]2O` yielded a Ki [8] of 1660 nM and a Ki [5] of 83.9 nM.

`OC[C@@]12C[C@@H]1[C@@H](n1cnc3c(NCc4cccc(I)c4)nc(Cl)nc31)C[C@@H]2O` was tested, and the Ki [8] was 25400 nM, the Ki [5] was 8730 nM and the Ki [6] was 912 nM.

Work on `OC[C@@]12C[C@@H]1[C@@H](n1cnc3c(NC4CCCC4)ncnc31)C[C@@H]2O` yielded a Ki [5] of 5110 nM, an Efficacy [2] of 30% and a Displacement [3] of 15%. It also gave an EC50 [9] of 2890 nM and a Ki [6] of 2880 nM.

`CNC(=O)[C@@]12C[C@@H]1[C@@H](n1cnc3c(NC)nc(Cl)nc31)[C@H](O)[C@@H]2O` gave a Ki [5] of 805 nM, a Displacement [10] of less than 10% and an EC50 [11] of 25.5 nM. It also gave a Ki [6] of 6.19 nM.

In the case of `CNC(=O)[C@@]12C[C@@H]1[C@@H](n1cnc3c(NCc4cccc(I)c4)ncnc31)[C@H](O)[C@@H]2O`, the Ki [8] is reported as 548 nM, the Ki [5] is reported as 52.7 nM and the EC50 [11] is reported as 6.8 nM. The Ki [6] was 2.39 nM.
